Experiment [1] is filed under the species Rattus norvegicus. The experiment in a line: Ratio of kinetic parameter Vmax to that of Km in Rat liver ribosome. More on the design: unit not given here. The method in brief:
(§1)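 Ac-[3H]-L-Phe-tRNA (22 pmol) prebound 60 min at 37°C to rat liver ribosomes (4.0 A260 units) with poly(U), 1.6 mM GTP, FWR, 15 mM Mg(OAc)2, 100 mM Tris-HCl pH 7.5, 100 mM NH4Cl. Mixture added to puromycin compound, 37°C for varying times. Product extracted into ethyl acetate and counted. Km and Vmax by Wilkinson analysis.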

Experiment [2] can be described thus: Compound was evaluated for the cytotoxicity by using P-388 in vitro assay against P-388 mouse lymphoid leukemia cells in 4 mL of Fischer's medium with 10% horse serum. The format is functional. The following applies: P388, read-out: ED50 (the source's name). The method, boiled down: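 Twofold dilution series in duplicate tubes, each seeded with 4×10^5 cells, incubated 72 h at 37°C, stoppered and held at a 30° angle without agitation, rotated twice daily. Growth read by hemocytometer count, inoculum subtracted. Percent inhibition calculated against controls, ED50 derived from this.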

Experiment [3] is filed under the species Rattus norvegicus. The experiment in a line: Substrate efficiency was evaluated by using peptidyl transferase assay against Rat liver ribosome system. The format is functional. The method in brief:
as §1

Experiment [4] is filed under the species Rattus norvegicus. As to the kind of experiment: (§2) Kinetic constant was evaluated by using peptidyl transferase assay against Rat liver ribosome system. The method, boiled down:
as §1

Experiment [5] has as its system Escherichia coli. As to the kind of experiment: (§3) Kinetic constant was evaluated by using peptidyl transferase assay against Escherichia coli ribosome system. The method in brief: (§4)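 Ac-[14C]-L-Phe-tRNA (21 pmol) prebound 8 min at 28°C to washed E. coli ribosomes (2.78 A260 units) with poly(U), 1.50 mM GTP, FWR, 20 mM Mg(OAc)2, 130 mM Tris-HCl pH 7.5, 130 mM NH4Cl. Reaction started with puromycin compound in water, run for timed intervals, then stopped with NaOH. Ethyl acetate-extracted product counted, blank-corrected. Km and Vmax by Wilkinson analysis, triplicates.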

The subject of experiment [6] is Escherichia coli. As to the kind of experiment: Substrate efficiency was evaluated by using peptidyl transferase assay against Escherichia coli ribosome system. The class given is functional. The method in brief: as §4
For experiment [7], the system named is Escherichia coli. The experiment in a line: Ratio of kinetic parameter Vmax to that of Km in Escherichia coli ribosome system. More on the design: unit not given here. The method, boiled down:
as §4

Experiment [8] concerns Escherichia coli. The experiment is described as §3. The format is functional. The method in brief:
as §4

The species entered for experiment [9] is Rattus norvegicus. As to the kind of experiment: Substrate efficiency was evaluated by using peptidyl transferase assay against Rat liver ribosome system. The class given is functional. The method, boiled down:
as §1

Experiment [10] is filed under the species Rattus norvegicus. As to the kind of experiment: Substrate efficiency of the compound was evaluated by using peptidyl transferase assay against Rat liver ribosome system. The format is functional. The method in brief: as §1
The species entered for experiment [11] is Rattus norvegicus. The experiment is described as §2. The class given is functional. The method in brief: as §1

The structures appear in SMILES notation. Converted amounts (≈) assume the structure as drawn.

As usually defined, the Km is the concentration of substrate that gives half-maximal velocity. In the case of `COc1ccc(CC(N)C(=O)N[C@@H]2[C@@H](CO)C[C@@H](n3cnc4c(N(C)C)ncnc43)[C@@H]2O)cc1` (stereo partly specified), the results for the Ratio in the experiment filed under Rattus norvegicus [1] and with Escherichia coli [7] were 12400 and 4540, respectively. Moreover, the EC50 in experiment [2] is 0.3 µg/mL (≈ 0.639 µM). The values for the Efficiency in the experiment filed under Rattus norvegicus [3] and with Escherichia coli [6] were 22% and 45%, respectively. Further, the Km in the experiment filed under Rattus norvegicus [4] amounted to 300 µM; with Escherichia coli [8] it was 187 µM. Besides, the Vmax came to 3720 c.p.m in the experiment listed under Rattus norvegicus [4] and 850 c.p.m with Escherichia coli [5].
With `COc1ccc(CC(N)C(=O)N[C@@H]2CC[C@@H](n3cnc4c(N(C)C)ncnc43)[C@@H]2O)cc1` (stereo partly specified), the results for the Ratio in the experiment filed under Rattus norvegicus [1] and in the experiment with Escherichia coli [7] were 3160 and 3420, respectively. Also, the EC50 in experiment [2] turned out to be 0.8 µg/mL (≈ 1.82 µM). Further, the results for the Km in the experiment filed under Rattus norvegicus [4] and with Escherichia coli [5] were 276 µM and 188 µM, respectively. Besides, the Vmax in the experiment filed under Rattus norvegicus [4] is 871 c.p.m; in the experiment on Escherichia coli [5], 644 c.p.m. Also, the figures for the Efficiency in the experiment listed under Rattus norvegicus [9] and with Escherichia coli [6] were 5.7% and 34%, respectively.
As for `COc1ccc(CC(N)C(=O)N[C@H]2[C@@H](O)[C@H](n3cnc4c(N(C)C)ncnc43)O[C@@H]2C)cc1` (stereo partly specified), the Efficiency in the experiment listed under Rattus norvegicus [10] is 42%; in the experiment on Escherichia coli [6], 81%. Besides, the values for the Ratio in the experiment listed under Rattus norvegicus [1] and with Escherichia coli [7] were 23300 and 8220, respectively. In addition, in [2], the EC50 came to 0.3 µg/mL (≈ 0.659 µM). The Km in the experiment filed under Rattus norvegicus [4] came out at 610 µM; with Escherichia coli [8], 230 µM. The Vmax in the experiment listed under Rattus norvegicus [4] is 14200 c.p.m; with Escherichia coli [5], 1890 c.p.m.
Take `COc1ccc(C[C@H](N)C(=O)N[C@H]2[C@@H](O)[C@H](n3cnc4c(N(C)C)ncnc43)O[C@@H]2CO)cc1` [PUROMYCIN]: the Ratio in the experiment filed under Rattus norvegicus [1] turned out to be 55700; with Escherichia coli [7] it was 10200. In experiment [2], the EC50 amounted to 0.3 µg/mL (≈ 0.636 µM). The Efficiency in the experiment filed under Rattus norvegicus [3] and with Escherichia coli [6] was 100% each time. Also, the Vmax in the experiment listed under Rattus norvegicus [4] stood at 14200 c.p.m; in the experiment with Escherichia coli [5], 1890 c.p.m. The Km in the experiment listed under Rattus norvegicus [11] stood at 255 µM; in the experiment on Escherichia coli [8], 186 µM.

(Values after ChEMBL document CHEMBL1123375, “Carbocyclic puromycin: synthesis and inhibition of protein biosynthesis” (1986).)
